Activity calls are given as the source filed them. The calls are words filed in the database; no cut-off is given here. Residues, ends and D or L forms follow the SMILES beside them.
Columns and labels:
[1] = molecular target: T1, C-X-C chemokine receptor type 4 (Homo sapiens, UniProt P61073); test: Competitive binding affinity to CXCR4 in human SupT1 cells incubated for 40 mins by 12G5 antibody based fluorescence analysis; format: cell-based
[2] = test system: Human immunodeficiency virus 1; test: Antiviral activity against Human immunodeficiency virus 1 NL4-3 infected in human PBMC cells assessed as reduction in intracellular p24 level at 100 nM preincubated with cells 2 hrs followed by viral infection and measured after 24 hrs by ELISA; format: functional
How it was run: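 PBMCs from healthy donors (2.5×10^6 cells/mL) were exposed to compound for 2 h, washed, and infected with HIV-1 NL4-3 at MOI 0.02 for 2 h at 37°C. Cells were washed, resuspended in complete medium and incubated 24 h. Cells were then lysed with protease inhibitor, and intracellular p24 was quantified by ELISA.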

[3] = test system: C-X-C chemokine receptor type 4 (Homo sapiens), P61073 [Y45A]; test: Competitive binding affinity to CXCR4 Y45A mutant (unknown origin) expressed in CHO cells at 200 nM incubated for 30 mins by 12G5 antibody based fluorescence analysis; format: cell-based
How it was run: (§1)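 Wild-type or mutant CXCR4 cells (5×10⁵/well) incubated with single 200 nM concentration in FACS buffer (0.5% BSA, 0.05% azide in PBS) plus 12G5 anti-CD184 antibody, 30 min on ice; washed, FITC anti-mouse IgG 30 min on ice; fluorescence 485ex/528em; duplicates, ≥3 independent experiments, normalized as percent of control.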

[4] = test system: C-X-C chemokine receptor type 4 (Homo sapiens), P61073 [E288Q]; test: Binding affinity to CXCR4 E288Q mutant (unknown origin) expresssed in CHO cells at 200 nM incubated for 30 mins by 12G5 antibody based fluorescence analysis; format: cell-based; how it was run: as §1
[5] = test system: C-X-C chemokine receptor type 4 (Homo sapiens), P61073 [W195A]; test: Competitive binding affinity to CXCR4 W195A mutant (unknown origin) expresssed in CHO cells at 200 nM incubated for 30 mins by 12G5 antibody based fluorescence analysis; format: cell-based; how it was run: as §1
[6] = test system: Human immunodeficiency virus 1; test: Antiviral activity against Human immunodeficiency virus 1 NL4-3 infected in human PBMC cells assessed as inhibition of extracellular p24 level preincubated with cells for 2 hrs followed by viral infection for 2 hrs and measured after 5 days by ELISA
[7] = test system: C-X-C chemokine receptor type 4 (Homo sapiens), P61073 [D262N]; test: Binding affinity to CXCR4 D262N mutant (unknown origin) expresssed in CHO cells at 200 nM incubated for 30 mins by 12G5 antibody based fluorescence analysis; format: cell-based; how it was run: as §1
[8] = test system: C-X-C chemokine receptor type 4 (Homo sapiens), P61073 [Y116A]; test: Competitive binding affinity at CXCR4 Y116A mutant (unknown origin) expressed in CHO cells at 200 nM incubated for 30 mins by 12G5 antibody based fluorescence analysis; format: cell-based; how it was run: as §1
[9] = test system: C-X-C chemokine receptor type 4 (Homo sapiens), P61073 [D97A]; test: Binding affinity to CXCR4 D97A mutant (unknown origin) expresssed in CHO cells at 200 nM incubated for 30 mins by 12G5 antibody based fluorescence analysis; format: cell-based; how it was run: as §1
[10] = test system: C-X-C chemokine receptor type 4 (Homo sapiens), P61073 [W94A]; test: Competitive binding affinity at CXCR4 W94A mutant (unknown origin) expressed in CHO cells at 200 nM incubated for 30 mins by 12G5 antibody based fluorescence analysis; format: cell-based; how it was run: as §1
[11] = molecular target: T1, C-X-C chemokine receptor type 4; test: Antagonist activity at CXCR4 receptor in human SupT1 cells assessed as inhibition of SDF-1alpha-induced calcium release preincubated for 2 to 3 mins followed by SDF-1alpha addition by Fluo-4AM dye based fluorescence assay; format: functional, cell-based
How it was run: (§2)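 SupT1 cells loaded with Fluo-4AM (2 µM) plus probenecid (5 µM) for 30 min at 37°C in HBSS/20 mM HEPES, washed; 1×10⁶ cells/mL exposed to compound 2–3 min, then stimulated with 50 nM SDF-1α; fluorescence read at […]/510em.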

[12] = molecular target: T1, C-X-C chemokine receptor type 4; test: Inhibition of N-terminal flag-tagged CXCR4 (unknown origin) internalization expressed in CHO cells incubated for 45 mins and measured after 1 hr by FITC-labeled anti-flag antibody based fluorescence analysis
[13] = molecular target: T1, C-X-C chemokine receptor type 4; test: Antagonist activity at CXCR4 receptor in human SupT1 cells assessed as inhibition of SDF-1alpha-induced calcium release at 1 uM preincubated for 2 to 3 mins followed by SDF-1alpha addition by Fluo-4AM dye based fluorescence assay relative to control; format: functional, cell-based; how it was run: as §2
[14] = Stability of compound in water assessed as compound remaining at 1mM at 37 degC after 48 hrs by HPLC analysis relative to control; format: physicochemical; settings: read-out: Stability

T1 sequence (P61073 whole entry): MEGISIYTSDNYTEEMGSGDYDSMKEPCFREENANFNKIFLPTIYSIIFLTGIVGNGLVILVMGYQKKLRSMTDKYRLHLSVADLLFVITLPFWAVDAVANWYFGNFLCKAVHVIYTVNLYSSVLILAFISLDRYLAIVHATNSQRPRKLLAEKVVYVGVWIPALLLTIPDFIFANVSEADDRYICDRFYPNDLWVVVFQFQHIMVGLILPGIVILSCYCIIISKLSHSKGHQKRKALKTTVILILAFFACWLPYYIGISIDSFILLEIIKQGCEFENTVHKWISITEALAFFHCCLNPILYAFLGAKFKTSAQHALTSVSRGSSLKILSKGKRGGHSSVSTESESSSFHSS
Chain of C-X-C chemokine receptor type 4 (Homo sapiens), P61073 [W94A] (P61073 whole entry W94A): as the sequence (P61073 whole entry) above, with W94A counted along it
Chain of C-X-C chemokine receptor type 4 (Homo sapiens), P61073 [Y45A] (P61073 whole entry Y45A): as the sequence (P61073 whole entry) above, with Y45A counted along it
Chain of C-X-C chemokine receptor type 4 (Homo sapiens), P61073 [E288Q] (P61073 whole entry E288Q): as the sequence (P61073 whole entry) above, with E288Q counted along it
Chain of C-X-C chemokine receptor type 4 (Homo sapiens), P61073 [D97A] (P61073 whole entry D97A): as the sequence (P61073 whole entry) above, with D97A counted along it
Chain of C-X-C chemokine receptor type 4 (Homo sapiens), P61073 [D262N] (P61073 whole entry D262N): as the sequence (P61073 whole entry) above, with D262N counted along it
Chain of C-X-C chemokine receptor type 4 (Homo sapiens), P61073 [W195A] (P61073 whole entry W195A): as the sequence (P61073 whole entry) above, with W195A counted along it
Chain of C-X-C chemokine receptor type 4 (Homo sapiens), P61073 [Y116A] (P61073 whole entry Y116A): as the sequence (P61073 whole entry) above, with Y116A counted along it

Row | Compound | IC50 [1] | inhibition [2] | Activity [3] | Activity [4] | Activity [5] | inhibition [6] | Activity [7] | Activity [8] | Activity [9] | Activity [10] | inhibition [11] | Activity [12] | inhibition [13] | remaining at 48 h, 1000 µM [14]
1 | CC(C)C[C@@H](N)C(=O)NCC(=O)N[C@H](C)C(=O)N[C@H](CO)C(=O)N[C@H](Cc1c[nH]c2ccccc12)C(=O)N[C@H](Cc1cnc[nH]1)C(=O)N[C@H](CCCNC(=N)N)C(=O)N1CCC[C@@H]1C(=O)N[C@H](CC(=O)O)C(=O)N[C@H](CCCCN)C(=O)N[C@H](CS)C(=O)N[C@H](CS)C(=O)N[C@H](CC(C)C)C(=O)NCC(=O)N[C@H](Cc1ccc(O)cc1)C(=O)N[C@H](CCC(N)=O)C(=O)N[C@H](CCCCN)C(=O)N[C@H](CCCNC(=N)N)C(=O)N1CCC[C@@H]1C(=O)N[C@H](CC(C)C)C(=O)N1CCC[C@@H]1C(=O)NCCCCCC(=O)N[C@@H](CCCCN)C(=O)N[C@H](CCCCN)C(=O)N[C@H](CCCNC(=N)N)C(=O)N[C@H](Cc1ccccc1)C(=O)N[C@H](Cc1ccccc1)C(=O)N[C@H](CC(=O)O)C(=O)NCC(=O)N[C@H](CC(C)C)C(=O)N[C@H](CC(C)C)C(N)=O | 0.193 µM |  |  |  |  |  |  |  |  |  |  |  |  | 
2 | CC(C)C[C@@H](N)C(=O)NCC(=O)N[C@H](C)C(=O)N[C@H](CO)C(=O)N[C@H](Cc1c[nH]c2ccccc12)C(=O)N[C@H](Cc1cnc[nH]1)C(=O)N[C@H](CCCNC(=N)N)C(=O)N1CCC[C@@H]1C(=O)N[C@H](CC(=O)O)C(=O)N[C@H](CCCCN)C(N)=O (HELM PEPTIDE1{[dL].G.[dA].[dS].[dW].[dH].[dR].[dP].[dD].[dK].[am]}$$$$V2.0) |  | inactive | Active | inactive | inactive | inactive | inactive | Active | inactive | Active |  |  |  | 
3 | CC[C@H](C)[C@H](NC(=O)[C@H](CC(=O)O)NC(=O)CNC(=O)[C@H](CCCCN)NC(=O)[C@H](CCCNC(=N)N)NC(=O)[C@H](CCCCN)NC(=O)CCCCCNC(=O)[C@@H](CCCNC(=N)N)NC(=O)[C@@H](CCCCN)NC(=O)[C@@H](CCCCN)NC(=O)[C@@H](CC(=O)O)NC(=O)[C@H]1CCCN1C(=O)[C@@H](CCCNC(=N)N)NC(=O)[C@@H](Cc1cnc[nH]1)NC(=O)[C@@H](Cc1c[nH]c2ccccc12)NC(=O)[C@@H](CO)NC(=O)[C@@H](C)NC(=O)CNC(=O)[C@H](N)CC(C)C)C(=O)N[C@@H](CCCNC(=N)N)C(=O)N[C@@H](CCC(N)=O)C(=O)N[C@@H](C)C(=O)N[C@@H](Cc1cnc[nH]1)C(=O)N[C@@H](CS)C(N)=O |  | Active |  |  |  |  |  |  |  |  | Dose-dependent effect | inactive | 100% | 95%

Reference: ChEMBL document CHEMBL4393672, “High affinity CXCR4 inhibitors generated by linking low affinity peptides” (Eur J Med Chem, 2019)
